The values below come from publication PMC3031448 (Journal of natural products, 2009).

In data set [1] the test system is PANC-1 human pancreatic carcinoma cells. The experiment in a line: Cell cycle analysis by flow cytometry. It is filed as cell-based. The note with it: PANC-1, 24 h, doses ≤ 46.5 μM. For orientation: In flow cytometry, cells or beads pass a laser one at a time.
The nature of data set [2]: Solubility. The note with it: three physiologically relevant pH levels. It is filed as physicochemical.
Data set [3] concerns Pseudomonas aeruginosa 27853. The experiment in a line: Antimicrobial broth dilution assay, P. aeruginosa. In kind it is cell-based. Summed up: (§1)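 Broth microdilution in microtiter format at 37 °C against the ATCC strains, with MIC as the read-out. C. albicans was grown in Sabouraud dextrose broth; MRSA and P. aeruginosa were grown in cation-supplemented Mueller-Hinton broth.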
(Dilution methods test growth across graded concentrations, often in twofold steps.)

Data set [4] in a line: Plasma protein binding. In kind it is in vitro ADME. The note with it: both test concentrations.
The subject of data set [5] is methicillin-resistant Staphylococcus aureus 700787. The experiment in a line: Antimicrobial broth dilution assay, MRSA. In kind it is cell-based. As to conditions: methicillin-resistant Staphylococcous aureus. The gist of the method:
as §1

Data set [6] can be described thus: Plasma stability, human. In kind it is in vitro ADME. The note with it: 3 h, both test concentrations.
Data set [7] can be described thus: Plasma stability, mouse. It is filed as in vitro ADME. The note with it: 3 h, both test concentrations.
The subject of data set [8] is DNA. The data set is described as follows: Ethidium bromide displacement. It is filed as binding.
The subject of data set [9] is Candida albicans 44506. The experiment in a line: Antimicrobial broth dilution assay, C. albicans. In kind it is cell-based. The gist of the method: as §1

As to `CC(=O)N(C)CCc1cc(Br)c(OCCCNc2ncn(C)c3ncnc2-3)c(Br)c1` [Aphrocallistin, aphrocallistin], the cell cycle arrest entry in data set [1] is “induce G1 cell cycle arrest”; in data set [1] (listed as aphrocallistin), “significant cell cycle arrest at G1”. Further, the solubility result in data set [2] is “high”. Also, the antimicrobial activity entry in data set [3], in data set [5] and in data set [9] was “did not show significant inhibition” throughout. The protein binding result in data set [4] is on record as “moderate protein binding”. The plasma stability entry in [6] and in [7] was “excellent stability” in each case. Besides, the “displacement of ethidium bromide (direct DNA binding)” value in data set [8] is given as “no displacement of ethidium bromide was observed”.
